ChEMBL document CHEMBL1629686, “Substrate selectivity and a novel role in inhibitor discrimination by residue 237 in the KPC-2 beta-lactamase” (Antimicrob Agents Chemother, 2010)

Key:
[1] = test system: Escherichia coli; experiment: Antimicrobial activity against Escherichia coli DH10B harboring plasmid pBR322-catI carrying beta-lactamase KPC-2 by agar dilution method in presence of beta-lactamase inhibitor clavulanic acid; type: functional; settings: K-12 DH10B
[2] = test system: Escherichia coli; experiment: Antimicrobial activity against Escherichia coli DH10B harboring plasmid pBR322-catI carrying beta-lactamase KPC-2 by agar dilution method in presence of beta-lactamase inhibitor Sulbactam; type: functional; settings: K-12 DH10B
[3] = test system: Escherichia coli; experiment: Antimicrobial activity against Escherichia coli DH10B harboring beta-lactamase KPC-2 T237A mutant by agar dilution method in presence of beta-lactamase inhibitor clavulanic acid; type: functional; settings: K-12 DH10B
Summary of the method: (§1)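 LB agar dilution MICs by CLSI criteria, applied with a Steers replicator. […] Hosts were E. coli DH10B carrying pBC SK(+) with wild-type blaKPC-2 or a position 237 variant.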

[4] = test system: Escherichia coli; experiment: Antimicrobial activity against Escherichia coli DH10B harboring beta-lactamase KPC-2 T237A mutant by agar dilution method in presence of beta-lactamase inhibitor Sulbactam; type: functional; settings: K-12 DH10B; summary of the method: as §1
[5] = test system: Escherichia coli; experiment: Antimicrobial activity against Escherichia coli DH10B harboring beta-lactamase KPC-2 T237G mutant by agar dilution method in presence of beta-lactamase inhibitor clavulanic acid; type: functional; settings: K-12 DH10B
Summary of the method: (§2)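 LB agar dilution MICs per CLSI criteria, inoculated with a Steers replicator. […] Strains: E. coli DH10B alone, DH10B carrying empty pBC SK(+), or DH10B carrying pBC SK(+)-blaKPC-2 position 237 variants made by site-saturation mutagenesis and confirmed by sequencing. Plasmid selection used 20 mg/liter chloramphenicol.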

[6] = test system: Escherichia coli; experiment: Antimicrobial activity against Escherichia coli DH10B harboring beta-lactamase KPC-2 T237L mutant by agar dilution method in presence of beta-lactamase inhibitor Sulbactam; type: functional; settings: K-12 DH10B; summary of the method: as §1
[7] = test system: Escherichia coli; experiment: Antimicrobial activity against Escherichia coli DH10B harboring beta-lactamase KPC-2 T237M mutant by agar dilution method in presence of beta-lactamase inhibitor clavulanic acid; type: functional; settings: K-12 DH10B; summary of the method: as §1
[8] = test system: Escherichia coli; experiment: Antimicrobial activity against Escherichia coli DH10B harboring beta-lactamase KPC-2 T237M mutant by agar dilution method in presence of beta-lactamase inhibitor Sulbactam; type: functional; settings: K-12 DH10B; summary of the method: as §1
[9] = test system: Escherichia coli; experiment: Antimicrobial activity against Escherichia coli DH10B harboring beta-lactamase KPC-2 T237F mutant by agar dilution method in presence of beta-lactamase inhibitor Sulbactam; type: functional; settings: K-12 DH10B; summary of the method: as §1
[10] = test system: Escherichia coli; experiment: Antimicrobial activity against Escherichia coli DH10B harboring beta-lactamase KPC-2 T237P mutant by agar dilution method in presence of beta-lactamase inhibitor clavulanic acid; type: functional; settings: K-12 DH10B; summary of the method: as §2
[11] = test system: Escherichia coli; experiment: Antimicrobial activity against Escherichia coli DH10B harboring beta-lactamase KPC-2 T237Q mutant by agar dilution method in presence of beta-lactamase inhibitor clavulanic acid; type: functional; settings: K-12 DH10B; summary of the method: as §1
[12] = test system: Escherichia coli; experiment: Antimicrobial activity against Escherichia coli DH10B harboring beta-lactamase KPC-2 T237E mutant by agar dilution method in presence of beta-lactamase inhibitor Sulbactam; type: functional; settings: K-12 DH10B; summary of the method: as §1
[13] = test system: Escherichia coli; experiment: Antimicrobial activity against Escherichia coli DH10B harboring beta-lactamase KPC-2 T237H mutant by agar dilution method in presence of beta-lactamase inhibitor Sulbactam; type: functional; settings: K-12 DH10B; summary of the method: as §1
[14] = test system: Escherichia coli; experiment: Antimicrobial activity against Escherichia coli DH10B harboring beta-lactamase KPC-2 T237R mutant by agar dilution method in presence of beta-lactamase inhibitor clavulanic acid; type: functional; settings: K-12 DH10B; summary of the method: as §2
[15] = test system: Escherichia coli; experiment: Antimicrobial activity against Escherichia coli DH10B by agar dilution method in presence of beta-lactamase inhibitor clavulanic acid; type: functional; settings: K-12 DH10B; summary of the method: as §2
[16] = test system: Escherichia coli; experiment: Antimicrobial activity against Escherichia coli DH10B harboring plasmid […] by agar dilution method in presence of beta-lactamase inhibitor clavulanic acid; type: functional; settings: K-12 DH10B; summary of the method: as §2
[17] = test system: Klebsiella pneumoniae; experiment: Ratio of Kcat/Km for Klebsiella pneumoniae 1534 beta-lactamase KPC-2 T237S mutant by spectrophotometric analysis
Summary of the method: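 Purified KPC-2 variant enzymes (periplasmic lysate from E. coli, preparative isoelectric focusing). Hydrolysis followed by diode-array spectrophotometry in 10 mM PBS, pH 7.4, room temperature. Enzyme at 10 nM with substrate in molar excess for pseudo-first-order conditions. Vmax and Km came from a nonlinear least-squares Michaelis-Menten fit.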

[18] = test system: Klebsiella pneumoniae; experiment: Selectivity index, Ratio of Kcat/Km for Klebsiella pneumoniae 1534 beta-lactamase KPC-2 T237S mutant to ratio of Kcat/Km for Klebsiella pneumoniae 1534 beta-lactamase KPC-2 by spectrophotometric analysis
Summary of the method: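 Kinetics used purified enzymes in 10 mM PBS, pH 7.4, room temperature, with 10 nM enzyme and substrate in excess. Km and Vmax came from a Michaelis-Menten fit. kcat/Km of the variant was compared with wild type as ΔΔG = −RT ln of the kcat/Km ratio.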

[19] = test system: Klebsiella pneumoniae; experiment: Antimicrobial activity against Klebsiella pneumoniae 1534 expressing beta-lactamase KPC-2 by agar dilution method in presence of beta-lactamase inhibitor Tazobactam; type: functional
Summary of the method: (§3)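 LB agar dilution MIC following CLSI criteria, inoculated with a Steers replicator. Tested as piperacillin-tazobactam at a fixed 8:1 ratio.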

[20] = test system: Escherichia coli; experiment: Antimicrobial activity against Escherichia coli DH10B harboring plasmid pBR322-catI carrying beta-lactamase KPC-2 by agar dilution method in presence of beta-lactamase inhibitor Tazobactam; type: functional; settings: K-12 DH10B; summary of the method: as §3
[21] = test system: Escherichia coli; experiment: Antimicrobial activity against Escherichia coli DH10B harboring beta-lactamase KPC-2 T237M mutant by agar dilution method in presence of beta-lactamase inhibitor Tazobactam; type: functional; settings: K-12 DH10B
Summary of the method: (§4)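 LB agar dilution MICs by CLSI criteria, inoculated with a Steers replicator. […] Strains were E. coli DH10B with or without pBC SK(+) carrying wild-type blaKPC-2 or a position 237 variant.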

[22] = test system: Escherichia coli; experiment: Antimicrobial activity against Escherichia coli DH10B harboring beta-lactamase KPC-2 T237Q mutant by agar dilution method in presence of beta-lactamase inhibitor Tazobactam; type: functional; settings: K-12 DH10B; summary of the method: as §4
[23] = test system: Escherichia coli; experiment: Antimicrobial activity against Escherichia coli DH10B harboring beta-lactamase KPC-2 T237H mutant by agar dilution method in presence of beta-lactamase inhibitor Tazobactam; type: functional; settings: K-12 DH10B; summary of the method: as §4
[24] = test system: Escherichia coli; experiment: Antimicrobial activity against Escherichia coli DH10B harboring beta-lactamase KPC-2 T237K mutant by agar dilution method in presence of beta-lactamase inhibitor Tazobactam; type: functional; settings: K-12 DH10B; summary of the method: as §4
[25] = test system: Escherichia coli; experiment: Antimicrobial activity against Escherichia coli DH10B by agar dilution method in presence of beta-lactamase inhibitor Tazobactam; type: functional; settings: K-12 DH10B; summary of the method: as §4
[26] = test system: Escherichia coli; experiment: Antimicrobial activity against Escherichia coli DH10B harboring plasmid […] by agar dilution method in presence of beta-lactamase inhibitor Tazobactam; type: functional; settings: K-12 DH10B; summary of the method: as §3

`CC1(C)S[C@@H]2[C@H](NC(=O)[C@H](N)c3ccccc3)C(=O)N2[C@H]1C(=O)O` [AMPICILLIN] gave an MIC [1] of 32 µg/mL, an MIC [2] of 512 µg/mL and an MIC [3] of 8 µg/mL. It also gave an MIC [4] of 64 µg/mL, an MIC [5] of 1 µg/mL and an MIC [6] of 16 µg/mL. For the same compound, the MIC [7] was 8 µg/mL, the MIC [8] was 16 µg/mL and the MIC [9] was 8 µg/mL. It also gave an MIC [10] of 1 µg/mL, an MIC [11] of 8 µg/mL and an MIC [12] of 8 µg/mL. For the same compound, the MIC [13] was 16 µg/mL, the MIC [14] was 1 µg/mL and the MIC [15] was 1 µg/mL. The MIC [16] was 1 µg/mL.
`CCN1CCN(C(=O)N[C@@H](C(=O)N[C@@H]2C(=O)N3[C@@H]2SC(C)(C)[C@@H]3C(=O)O)c2ccccc2)C(=O)C1=O` [PIPERACILLIN] showed a kcat/Km [17] of 7e+06 M⁻¹ s⁻¹, a fold change (FC) [18] of 2.7 and an MIC [19] of 64 µg/mL. The MIC [20] was 64 µg/mL, the MIC [21] was 2 µg/mL and the MIC [22] was 4 µg/mL. For the same compound, the MIC [23] was 1 µg/mL, the MIC [24] was 0.5 µg/mL and the MIC [25] was 0.5 µg/mL. It also gave an MIC [26] of 0.5 µg/mL.
